Data reported in ChEMBL document CHEMBL1148147, “New oplopane and eremophilane derivatives from Robinsonecio gerberifolius” (J Nat Prod, 2003).
Activity calls are given as the source filed them. The rule behind the calls is not given here.

Experiments:
Format in all cases: functional, cell-based
HCT-15 = experiment: Cytotoxicity against human HCT15 cells
Procedure, shortened: (§1)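 Human cancer cell lines (HCT-15 colon, MCF-7 breast, U-251 central nervous system, PC-3 prostate, K562 leukemia) tested over a dose range using the National Cancer Institute cytotoxicity screening protocol.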

MCF7 = experiment: Cytotoxicity against human MCF7 cells; procedure, shortened: as §1
U-251 = experiment: Cytotoxicity against human U251 cells; procedure, shortened: as §1
PC-3 = experiment: Cytotoxicity against human PC3 cells; procedure, shortened: as §1
K562 = experiment: Cytotoxicity against human K562 cells; procedure, shortened: as §1

**Q.** For C/C=C(/C)C(=O)O[C@H]1C[C@@H](O)C2=CC(=O)C(=C(C)C)C[C@]2(C)[C@H]1C, which IC50 (HCT-15) is on record?
**A.** > 100 µM

**Q.** And the IC50 (MCF7)?
**A.** > 100 µM

**Q.** And the IC50 (U-251)?
**A.** 24.1 µM

**Q.** And the IC50 (PC-3)?
**A.** 33.2 µM

**Q.** What about the IC50 (K562) of the same molecule?
**A.** > 100 µM

**Q.** COc1cccc2c1C(=O)c1c(O)c3c(c(O)c1C2=O)C[C@@](O)(C(=O)CO)C[C@@H]3O[C@H]1C[C@H](N)[C@H](O)[C@H](C)O1 [DOXORUBICIN] was tested. Which IC50 (PC-3) did it give?
**A.** 0.32 µM

**Q.** How did the IC50 (HCT-15) turn out when C/C=C(/C)C(=O)O[C@H]1C[C@@H](O)C2=CC(=O)C(C(C)(C)OO)=C[C@]2(C)[C@H]1C was run?
**A.** > 100 µM

**Q.** And the IC50 (MCF7)?
**A.** > 100 µM

**Q.** What about the IC50 (U-251) of the same molecule?
**A.** 33.7 µM

**Q.** What about the IC50 (PC-3) of the same molecule?
**A.** 16.5 µM

**Q.** What about the IC50 (K562) of the same molecule?
**A.** 46.3 µM

**Q.** How did the Activity (HCT-15) turn out when C/C=C(/C)C(=O)O[C@H]1C[C@@H](O)C2=CC(=O)C(C(C)(C)O)=C[C@]2(C)[C@H]1C was run?
**A.** inactive

**Q.** What about the Activity (MCF7) of the same molecule?
**A.** inactive

**Q.** What about the Activity (U-251) of the same molecule?
**A.** inactive

**Q.** And the Activity (PC-3)?
**A.** inactive

**Q.** And the Activity (K562)?
**A.** inactive

**Q.** Which results are given for C/C=C(/C)C(=O)O[C@H]1C[C@H]2O[C@]23Cc2occ(C)c2C[C@]3(C)[C@H]1C?
**A.** Activity (HCT-15): inactive; Activity (MCF7): inactive; Activity (U-251): inactive; Activity (PC-3): inactive; Activity (K562): inactive

**Q.** C/C=C(/C)C(=O)O[C@H]1C[C@@H](OC(=O)/C(C)=C/C)C2=CC(=O)C(=C(C)C)C[C@]2(C)[C@H]1C was tested. Which IC50 (HCT-15) did it give?
**A.** 12.8 µM

**Q.** And the IC50 (MCF7)?
**A.** 21 µM

**Q.** And the IC50 (U-251)?
**A.** 17.6 µM

**Q.** And the IC50 (PC-3)?
**A.** 10.7 µM

**Q.** And the IC50 (K562)?
**A.** 51.1 µM

**Q.** For C=C1C[C@@H](OC(C)=O)[C@@H](C(C)C)[C@@H]2[C@@H](C(C)=O)[C@@H](OC(=O)/C(C)=C\C)C[C@@H]12, which IC50 (HCT-15) is on record?
**A.** 43.6 µM

**Q.** And the IC50 (MCF7)?
**A.** 33.9 µM

**Q.** What about the IC50 (U-251) of the same molecule?
**A.** 13 µM

**Q.** And the IC50 (PC-3)?
**A.** 78.7 µM

**Q.** And the IC50 (K562)?
**A.** 13 µM
